# Measured values from different studies.
# Target: Protein-tyrosine kinase 2-beta (PTK2B, Homo sapiens, UniProt Q14289)
Structure (SMILES),read-out,mode,technique,tested at,quantity,value
O=c1nc(-c2ccccn2)sc2ccccc12,cell-free assay,,competition with immobilised ligand,1 µM,remaining binding,100%
Cc1[nH]c(/C=C2\C(=O)Nc3ccc(F)cc32)c(C)c1C(=O)N[C@H]1CCN(C(=O)N(C)C)C1,enzyme activity,inhibitor,,0.1 µM,remaining activity,109%
Cc1ccc(Nc2nccc(N(C)c3ccc4c(C)n(C)nc4c3)n2)cc1S(N)(=O)=O,enzyme activity,inhibitor,,0.3 µM,inhibition,6%
CO[C@@H](C)c1c(Nc2ccc([C@H](N(C)C(=O)C3CCS(=O)(=O)CC3)C(F)(F)F)cc2)cnc2cc(Cl)nn12,cell-free assay,,competition with immobilised ligand,1 µM,remaining binding,83%
c1nc2c(Nc3ccc4c(c3)OCCO4)nc(Nc3ccc4c(c3)OCCO4)nc2[nH]1,enzyme activity,inhibitor,,10 µM,activity vs control,2.3%
CN([C@@H]1CCc2c(CC(=O)O)c3cc(S(C)(=O)=O)ccc3n2C1)S(=O)(=O)c1ccc(F)cc1,cell-free assay,,competition with immobilised ligand,1 µM,remaining binding,100%
Cc1cc(NC(=O)c2cccc3cc(-c4cccc5[nH]nc(N)c45)ccc23)ccc1F,enzyme activity,inhibitor,,0.1 µM,activity vs control,113%
CNC(=O)c1cc(Oc2ccc(NC(=O)Nc3ccc(Cl)c(C(F)(F)F)c3)cc2)ccn1,enzyme activity,inhibitor,,0.3 µM,inhibition,-3%
Cc1ccc(C(=O)Nc2ccc(CN3CCN(C)CC3)c(C(F)(F)F)c2)cc1C#Cc1cnc2cccnn12,enzyme activity,inhibitor,,23.5 nM,remaining activity,45%
O=C1Nc2ccc(Cl)cc2C1=Cc1cc(Cl)c(O)c(Cl)c1,cell-free assay,,,0.5 µM,remaining signal,96.7%
COc1cc2ncnc(Nc3ccc(Oc4ccccc4)c(C)c3C)c2cc1OC,enzyme activity,inhibitor,,1 µM,inhibition,1%
CN(c1ccnc(CNc2nc(Nc3ccc4c(c3)CC(=O)N4)ncc2C(F)(F)F)n1)S(C)(=O)=O,cell-free assay,,competition with immobilised ligand,1 µM,remaining binding,59%
CC(C)(C)c1nc(-c2cccc(NS(=O)(=O)c3c(F)cccc3F)c2F)c(-c2ccnc(N)n2)s1,enzyme activity,inhibitor,radiometric,1 µM,remaining activity,109%
CCN(CC)CCNC(=O)c1c(C)[nH]c(/C=C2\C(=O)Nc3ccc(F)cc32)c1C,enzyme activity,inhibitor,,0.3 µM,inhibition,59%
O=C(Nc1cnn(-c2csc(C(=O)NC3COC3)c2)c1)Nc1ccccc1Cl,enzyme activity,inhibitor,,5 µM,remaining activity,93.5%
O=C1NC(=O)c2cc(Nc3ccc(F)cc3)c(Nc3ccc(F)cc3)cc21,cell-free assay,,,0.5 µM,remaining signal,111%
Cc1noc([C@H]2C[C@@H](c3ccc(C(F)(F)F)cc3)CN(C(=O)N3CCS(=O)(=O)C3)C2)n1,cell-free assay,,competition with immobilised ligand,1 µM,remaining binding,100%
Cc1ccc(C(=O)NCc2ccsc2)cc1C#Cc1cn(C(C)C)c2ncnc(N)c12,enzyme activity,inhibitor,,1 µM,activity vs control,57%
CC(C)(O)[C@H]1CC[C@H](Nc2ccc3ncc(-c4cccc(C(F)(F)F)c4)n3n2)CC1,enzyme activity,inhibitor,,1 µM,remaining activity,94.4%
Cc1nc(Cc2cccc(C(F)(F)F)c2)sc1-c1ccc(C(N)=O)nc1,cell-free assay,,competition with immobilised ligand,1 µM,remaining binding,100%
CC/C(=N\NC(=O)NCc1cccc(O)c1)c1ccc(O)c(C)c1O,enzyme activity,inhibitor,,0.1 µM,inhibition,-0.1%
Cc1sc(C(=O)NC2COC2)cc1-n1cc(NC(=O)Nc2c(F)cccc2Cl)cn1,enzyme activity,inhibitor,,10 µM,remaining activity,104%
CCN(CC)CCNC(=O)c1c(C)[nH]c(/C=C2\C(=O)Nc3ccc(F)cc32)c1C,enzyme activity,inhibitor,,1 µM,remaining activity,30%
O=C(Nc1ccc(Oc2ccc(F)cc2)cc1)N1CCc2ncccc2[C@H]1c1ccc(F)cc1,cell-free assay,,competition with immobilised ligand,1 µM,remaining binding,89%
COc1cc2ncnc(Nc3ccc(F)c(Cl)c3)c2cc1OCCCN1CCOCC1,cell-free assay,,,0.5 µM,remaining signal,98.9%
CNC(=O)c1cc2c(Oc3ccc(NC(=O)C4(C(=O)Nc5ccc(F)cc5)CC4)cc3)ccnc2cc1OC,enzyme activity,inhibitor,radiometric,1 µM,inhibition,79%
Oc1cccc(-c2nc(N3CCOCC3)c3oc4ncccc4c3n2)c1,cell-free assay,,,0.5 µM,remaining signal,103%
Cc1nc(C2CCN(C(=O)c3ccc(OC(F)(F)F)cc3N)CC2)c2ncc(N3CCN(C)CC3)cc2n1,cell-free assay,,competition with immobilised ligand,1 µM,remaining binding,100%
